# A selection: hits, their analogues and other compounds. The true share with any hit is near 2.1%.
# XiGFP reactiv = activators of X-chromosome reactivation in mouse fibroblasts; XiGFP mouse fibroblasts, % GFP-positive cells imaging, 3 d; cells co-treated with 5-aza-dC sensitizer; scaled so ellipticine positive control = 100%; activation, % at 7.58 µM; 0.055% of 360,000 active; AID 743238;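 active = mean normalized replicate activation at least 10% and every replicate at or above 10%; inconclusive = only one of the two criteria met; inactive = mean below 10% and not all replicates reach 10%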
#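 System: SV40-immortalized XiGFP fibroblast cells, line 68-5-11 / Incubation: 3-day compound exposure, then 15 min fixation at room temperature / Compound: single concentration per compound, delivered by pin transfer / Buffer or medium: DMEM plus 5-aza-dC sensitizer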
# DENV2 CPE = protects cells from dengue virus 2 cytopathic effect; CPE inhibition, % at 9.99 µM; DENV2-infected cells, cytopathic effect rescue, plate reader; 1.7% of 350,000 active; in the data active = CPE inhibition above about 20%, passing the limit was not always enough; inconclusive = no clear call, values can overlap the other calls; tested in BHK-21 cells
# Cneo AK release = Cryptococcus neoformans lysis via adenylate kinase release | C. neoformans lysis, adenylate kinase release luminescence, 4 h; normalised: neutral wells 0, clomiphene wells 100 | 0.2% of 360,000 active | AID 651654 | lysis activity, % at 15 µM;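 active = mean lysis activity across replicates of at least 80%, whatever share of replicates individually reach that level; inactive = mean lysis activity below 80%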
#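 Assay system: C. neoformans cells. Amount: yeast cell density of 5 × 10^6 cells/mL. Technique: AK luminescence. Buffer or medium: YPD. Times: static 4 h at 37 °C with compound, 1 h detection. Dosing: single-point compound dose. Read-out: lysis from increased AK signal.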
# C2C12 statin = suppression of simvastatin myotoxicity; C2C12 myotubes + simvastatin, ATP luminescence, 48 h; scaled: DMSO 0, geranylgeraniol control 100; rescue of ATP level, % at 7.49 µM; 0.78% of 330,000 active; AID 602340;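 active = mean ATP rescue above about 67%, or every replicate alone reaching that limit, limit read from the data, passing the limit was not always enough; inconclusive = no clear call, values can overlap the other calls; inactive = mean under the limit and some replicate under it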;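 also: myotubes were challenged with 10 µM simvastatin during compound exposure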
# Numbers stand for hits; . = inactive; ? = inconclusive; / = not tested or not shown.
SMILES,XiGFP reactiv,DENV2 CPE,Cneo AK release,C2C12 statin
CCCC#Cc1ccc2c(c1)O[C@H](CN(C)Cc1cccnc1)[C@@H](C)CN([C@@H](C)CO)S2(=O)=O,.,25,.,.
COCCNC(=O)C1CCCN(C(=O)c2cc(C)n(C(C)(C)C)n2)CC1 (stereo not given),.,.,.,.
C[C@H]1CCCCO[C@@H](CN(C)Cc2ccc(C(=O)Nc3ccccc3N)cc2)[C@@H](C)CN([C@@H](C)CO)C(=O)c2cc(N(C)C)ccc2O1,.,/,/,/
COc1ccc(S(=O)(=O)N(C)C[C@H]2Oc3c(NC(=O)c4ccncc4)cccc3C(=O)N([C@@H](C)CO)C[C@@H]2C)cc1,.,.,.,.
C[C@@H]1CCCCO[C@@H](CN(C)S(=O)(=O)c2cn(C)cn2)[C@@H](C)CN([C@H](C)CO)C(=O)c2cc(NS(=O)(=O)c3cccs3)ccc2O1,.,30.3,.,.
C[C@H](CO)N1C[C@H](C)[C@@H](CN(C)Cc2ccccc2)Oc2ccc(NS(=O)(=O)c3cn(C)cn3)cc2C1=O,.,.,.,.
Cc1nc(CCNC(=O)CC2C(=O)NCCN2CC(C)(C)C)nc2c1CCC2 (stereo not given),.,.,.,.
C[C@H](CO)N1C[C@H](C)[C@H](CN(C)C(=O)Nc2cc(F)ccc2F)Oc2cc(C#CC3CC3)ccc2S1(=O)=O,.,/,/,75
Cc1cccc(OCCC(=O)Nc2ccc(S(=O)(=O)N3CCCC3)cc2)c1,/,/,.,109
COc1ccc(S(=O)(=O)N2CC[C@H]3[C@H](CO)Nc4ccc(-c5ccc(C#N)cc5)cc4[C@H]32)cc1,.,.,.,.
Cc1ccc(S(=O)(=O)Nc2ccc3c(c2)CC(=O)N([C@H](C)CO)C[C@@H](C)[C@@H](CN(C)S(C)(=O)=O)O3)cc1,.,.,.,.
CCC(=O)N(CC)C[C@H]1[C@H](c2ccccc2)[C@@H](CO)N1C(C)=O,.,.,.,.
CC(C)NC(=O)N(C)C[C@@H]1OCCCC[C@@H](C)Oc2ccc(NC(=O)CCC(F)(F)F)cc2C(=O)N([C@@H](C)CO)C[C@@H]1C,.,.,.,/
Cc1onc(-c2ccncc2)c1C(=O)O,/,/,.,106
CNC[C@@H]1Oc2ccc(NS(=O)(=O)c3ccc(Cl)cc3)cc2CC(=O)N([C@@H](C)CO)C[C@@H]1C,.,40.7,.,.
C[C@@H]1CCCCO[C@H](CN(C)Cc2ccc(Cl)c(Cl)c2)[C@H](C)CN([C@@H](C)CO)C(=O)c2cc(NC(=O)Cc3ccccc3)ccc2O1,.,.,.,.
CCN(CC)S(=O)(=O)c1cccc(C(=O)NC(C(=O)NC2=NCCS2)C(C)C)c1 (stereo not given),/,/,.,80.9
Cc1noc(C)c1S(=O)(=O)Nc1ccc2c(c1)C(=O)N([C@@H](C)CO)C[C@@H](C)[C@H](CN(C)Cc1ccc(Cl)c(Cl)c1)OCCCC[C@@H](C)O2,.,.,.,120.8
C[C@@H]1CN([C@H](C)CO)C(=O)c2cc(NC(=O)NC3CCCCC3)ccc2O[C@@H]1CN(C)Cc1ccncc1,.,30.2,.,.
COc1ccc(-c2nc3n(c(=O)c2C#N)CCCS3)cc1,/,/,.,.
COc1ccc(N2CCN(C(=O)CSc3nnc(COc4cccc5cccnc45)o3)CC2)cc1,/,.,.,.
CCCNC(=O)c1ccccc1NC(=O)c1ccccc1N(C)S(C)(=O)=O,/,/,.,103
Cc1ccc(S(=O)(=O)N(C)C[C@H]2Oc3ccc(NC(=O)Nc4ccc(C(F)(F)F)cc4)cc3C(=O)N([C@H](C)CO)C[C@H]2C)cc1,.,44.1,.,.
CN1CCC(=NNC(=O)CN(c2ccc(Oc3ccccc3)cc2)S(C)(=O)=O)CC1,.,.,.,110
C/C(=N\NC(N)=O)c1cccc(Cl)c1,.,38,/,/
S=C(NCCc1cccc(Cl)c1)NC1CCCCC1,.,.,88,.
COc1ccc(/C=C2\Oc3cc(OCC(N)=O)ccc3C2=O)cc1OC,.,44.8,.,.
C[C@H](CO)N1C[C@H](C)[C@H](CN(C)S(=O)(=O)c2ccc(Cl)cc2)Oc2c(NC(=O)c3ccncc3)cccc2C1=O,.,.,.,.
CCCNC(=O)C[C@@H]1CC[C@@H]2[C@H](COc3ccc(NC(=O)c4cscn4)cc3C(=O)N2C)O1,.,/,/,.
Cc1ccsc1CN(C)C(=O)CN1C(=O)NC2(CCCc3ccccc32)C1=O (stereo not given),.,.,.,.

# Compound activity: PubChem, Broad Institute
